The list is not random: actives were taken first. Their share in the collection is about 2.1%.
TLR4-MyD88 BLA – TLR4-MyD88 interaction inhibition in cells | O00206+Q99836 | HeLa CL3-4 TLR4/MyD88 BLA complementation, FRET ratio | inhibition, % at 8.4 µM | actives 0.18% (n = 200,000); in the data active = inhibition above about 25%;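 note: 0% = vehicle and 100% = reference inhibitor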
NOD2-RIPK2 inh – NOD2-RIPK2 protein interaction inhibition. O43353. CHO BLA complementation NOD2-RIPK2, CCF4 ratio. inhibition, % at 4.98 µM. actives 0.38% (n = 360,000). AID 624267; in the data active = inhibition above about 21%;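 note: 0% = vehicle only and 100% = reference blocker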
Target sequence (O43353 whole entry, looked up): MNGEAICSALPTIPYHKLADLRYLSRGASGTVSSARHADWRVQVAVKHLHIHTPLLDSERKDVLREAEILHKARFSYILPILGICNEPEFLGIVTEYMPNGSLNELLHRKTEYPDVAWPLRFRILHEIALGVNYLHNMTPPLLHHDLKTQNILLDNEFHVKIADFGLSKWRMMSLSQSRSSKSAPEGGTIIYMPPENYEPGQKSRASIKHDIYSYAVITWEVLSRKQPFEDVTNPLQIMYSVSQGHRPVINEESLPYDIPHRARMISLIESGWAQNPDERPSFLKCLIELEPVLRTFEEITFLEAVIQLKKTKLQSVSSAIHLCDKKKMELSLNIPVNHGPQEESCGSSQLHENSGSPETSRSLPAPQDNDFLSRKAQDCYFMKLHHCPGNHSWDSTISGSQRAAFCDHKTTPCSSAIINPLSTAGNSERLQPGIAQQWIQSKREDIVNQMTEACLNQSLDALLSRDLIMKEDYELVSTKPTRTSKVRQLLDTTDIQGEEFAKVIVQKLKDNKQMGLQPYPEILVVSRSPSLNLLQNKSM
MC4R antagonist – blocks human MC4R cAMP signaling | actives 0.48% (n = 360,000) | AID 540295 | MC4R-expressing cells, MTII-stimulated cAMP, LANCE TR-FRET | inhibition, % at 6.5 µM | P32245;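 active = inhibition above its plate's cutoff, the mean of tested wells on that plate plus 3 SD, cut at about 29% in these data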;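 note: 0% = Melanotan II alone and 100% = Melanotan II plus saturating MCL0020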
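Assay system: human MC4R-expressing U2OS cells; reagent: Melanotan II stimulation of cells; dosing: 6.5 µM single dose; timing: compound 30 min, challenge 1 h, detection 1 h; signal: TR-FRET cAMP assay; replicates: one well per compound, no replicates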
TLR9-MyD88 inh – inhibitors of human TLR9-MyD88 binding; CHO BLA complementation TLR9-MyD88, CCF4 FRET ratio; inhibition, % at 4.98 µM; actives 0.21% (n = 340,000); AID 504734;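 active = inhibition above the mean over all tested compounds plus 3 SD, cut at about 21% in these data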;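 note: 0% = DMSO only wells and 100% = clavulanate BLA inhibitor control wells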
beta cell repl – inducers of beta-cell replication in MIN6 cells; actives 0.29% (n = 330,000); MIN6 cells proliferation, ATPlite luminescence, 48 h; cells starved in 0.2% serum; 100% = growth in 10% serum; AID 2380; proliferation, % at 10 µM;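 active = compounds whose signal lies at least 3.5 SD above the mean of all wells on their plate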;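 note: 0% = DMSO-treated cells in low-serum medium and 100% = 10% serum control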
MC4R ag barr – human MC4R agonism via beta-arrestin | activation, % at 8.9 µM | AID 540308 | U2OS MC4R beta-arrestin complementation, luminescence; percent of melanotan II response, DMSO zero | actives 0.98% (n = 360,000);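 active = activation above a per-plate cutoff, the mean activation of sample wells on that plate plus 3 SD, cut at about 8% in these data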
* marks the source's active call; other numbers are inactive results; x = not tested or not shown.

SMILES	TLR4-MyD88 BLA	NOD2-RIPK2 inh	MC4R antagonist	TLR9-MyD88 inh	beta cell repl	MC4R ag barr
Cc1cc(C)c(S(=O)(=O)NC2CC3CCC2C3)c(C)c1 (centres undefined)	x	2	19	2	1	8.5*
O=C(c1cc(-c2ccco2)nn1-c1cccc(Cl)c1)N1CCCCC1	1	4	31*	-3	-2	1
CSc1ccc(CN2CCC(C)(Oc3cccc(F)c3)C2)cc1 (centres undefined)	x	-8	-1	x	x	0
O=C(OCn1ncc(Br)c(Br)c1=O)c1ccc(F)cc1	16	74*	47*	35*	-3	0
NC(N)=N/N=C/c1ccc(OCc2ccccc2Cl)cc1	4	2	2	6	-4	22*
Cc1ccccc1OCc1nc(-c2ccc(NC(=O)c3ccc4c(c3)OCO4)cc2)no1	6	-3	1	1	-4	22*
CC(=O)N1CCN(CCS(=O)(=O)c2ccc(Br)cc2)CC1	x	-2	10	0	-1	0
Cc1csc(NC(=O)COc2ccc3c(C)cc(=O)oc3c2)n1	-5	-7	-9	9	2	9.4*
Oc1[nH]c2ccccc2c1N=Nc1cccc(Cl)c1	x	7	-4	11	-1	0
O=C(NC(=S)Nc1ccccc1)c1ccc(-c2ccccc2)cc1	-10	10	0	-7	-4	1
N=C1/C(=C/c2cccn2Cc2ccc(Cl)cc2)C(=O)N=C2SC=CN12	-7	-14	-10	4	0	9.4*
CCOc1ccc(NC(=O)Cn2sc3nc(C)cc(C)c3c2=O)cc1	x	27*	2	6	-6	3
CC(=O)c1ccc(S(=O)(=O)Nc2c(C)nn(C)c2C)cc1	x	5	-1	-6	-2	0
CC(C)(C)C1CCc2onc(C(=O)Nc3ccc(F)cc3F)c2C1 (centres undefined)	15	2	2	1	-3	8.3*
COc1cc(C(=O)N/N=C/c2ccc(OC(=O)c3ccccc3Cl)c(OC)c2)ccc1O	x	2	6	-7	-7	11*
O=c1[nH]c2cc(O)ccc2c2ccccc12	x	10	9	x	x	-3
OCC1(Cc2ccc(F)cc2F)CCCN(CCCc2ccccc2)C1 (centres undefined)	x	-18	19	-9	-4	9.5*
O=C(N/N=C1\CC(c2ccccc2)Oc2ccccc21)c1ccc(O)cc1 (centres undefined)	x	-5	9	-39	-4	0
CCOC(=O)c1cc(NC(=O)c2cc(C)on2)cc(C(=O)OCC)c1	6	4	-1	-3	3	31*
CCC(=O)N1CCC(C)(C(=O)NCc2cccc(OC)c2)C1 (centres undefined)	x	-3	2	x	x	-2
O=C(Nc1ccc(/C=C/c2nc3ccccc3o2)cc1)c1c(F)cccc1F	-9	10	10	1	-2	8.9*
COc1cc(/C=N/NC(=O)c2ccncc2)ccc1OC(=O)c1ccccc1Cl	-3	0	8	-2	-3	3
Cn1c(SCC(=O)c2ccc3c(c2)NC(=O)CO3)nc2ccccc21	-19	-3	27	-16	-2	14*
NC(=O)CC(NC(=O)c1ccccc1)c1ccc(NCCc2cccc(F)c2)c([N+](=O)[O-])c1 (centres undefined)	x	-5	5	2	-5	-1
O=C(NCc1nc(-c2ccccc2)no1)c1ccc2c(c1)OCO2	5	-5	0	2	-2	-1
SMILES	TLR4-MyD88 BLA	NOD2-RIPK2 inh	MC4R antagonist	TLR9-MyD88 inh	beta cell repl	MC4R ag barr
c1ccc2c(c1)nc1n2CCN1CCN1CCCC1	x	9	0	7	-2	-1
COc1ccc(/C=N\NC(=O)c2ccc(-c3ccccc3)cc2)cc1COC(C)=O	x	-9	0	0	-1	9.1*
Cc1ccccc1NC(=O)CSc1ccsc1[N+](=O)[O-]	-10	-2	3	4	0	-3
OC(CN1CCN(C(c2ccccc2)c2ccccc2)CC1)c1ccccc1 (centres undefined)	x	8	21	4	-5	10.0*
COCC(CN1CCN(C2=NS(=O)(=O)c3ccccc32)CC1)OC(=O)c1ccccc1 (centres undefined)	x	-4	13	8	7	0
Cc1ccccc1OCC(O)Cn1c(=N)n(Cc2ccccc2)c2ccccc21 (centres undefined)	x	3	-1	-8	-7	9.1*
CC(C)NC(=S)NNc1nc2ccccc2s1	-15	-11	5	10	-5	-1
CC(=O)Nc1ccc(NC(=O)CN(c2ccc(C34CC5CC(CC(C5)C3)C4)cc2)S(C)(=O)=O)cc1	-11	2	10	-3	0	11*
CCc1ccc(-c2nc(CN3CCC(C(=O)N4CCN(c5ccccc5)CC4)CC3)c(C)o2)cc1	-18	11	9	1	-6	9.5*
C=CCN(Cc1cccs1)C(=O)CN1CCN(S(=O)(=O)c2ccc3c(c2)OCCCO3)CC1	x	-3	2	-5	-2	1
C=CCn1c(SCC(C)=O)nc2scc(-c3ccc(C)o3)c2c1=O	x	-4	0	13	1	8.3*
Cc1cccc(OCc2nnc(SCC(=O)Nc3ccc(C)c(C)c3)o2)c1	-9	0	1	10	-4	8.8*
COC(=O)c1cc2c(n1S(=O)(=O)c1ccc(C)cc1)C(=O)C(=O)c1[nH]cc(C(=O)OCc3ccccc3)c1-2	x	-4	-27	-6	x	37*
CCN(c1ccc(N=Cc2c(O)n(Cc3ccc(OC)cc3)c(=O)c3ccccc23)cc1)C(C)C	-8	-3	0	-1	x	-1
Cc1ccc(OCC(=O)NC2CCSc3ccccc32)cc1 (centres undefined)	x	2	1	-6	5	-1
O=C(Nc1ccc(Cl)c(Cl)c1)c1ccc2c(c1)OCO2	x	13	9	4	-4	9.3*
COc1cc(/C=N\NC(=O)c2ccc(C)nc2)ccc1OC(=O)c1cccc(F)c1	x	-1	6	-3	-1	9.1*
O=C(O)Cn1c(O)c(C2=c3ccccc3=NC2=O)sc1=O	x	-3	-15	-6	-6	-2
Cc1ccc(C(=O)N/N=C\c2ccc(OC(=O)c3cccc(F)c3)cc2)cn1	x	0	-7	-6	-1	0
CC(C)(C)c1ccc(OCCC(=O)Nc2ccc(N3CCOCC3)cc2N2CCOCC2)cc1	x	5	9	4	-4	8.6*
Cc1cc(C(=O)N/N=C/c2ccc(-c3cccc(Cl)c3)o2)n[nH]1	x	4	2	-1	-2	6
O=C(NCc1cccc(CNC(=O)C(=O)NCc2ccco2)c1)C(=O)NCc1ccco1	1	-3	-1	-4	3	9.6*
